# Article PMC11078286 (Therapeutic Drug Monitoring, 2024)
# Assays:
# [1] = Freeze–thaw stability; type: in vitro ADME, human; details: plasma, 3 F/T cycles, n = 6
# [2] = Bland–Altman comparison of plasma and hemaPEN DBS concentrations; type: in vivo, human; details: 15 patients with NSCLC
# How it was run: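 Paired trough samples came from each patient: a finger-prick hemaPEN DBS, and venous EDTA blood drawn within 10 min that was spun at 2000g for 10 min, with plasma stored at −80°C. Both matrices were quantified by UHPLC-MS/MS, with AZ7550 calibrated using the labelled [¹³C²H₃] standard. Plasma and DBS values were compared by Bland–Altman analysis, with limits of agreement at ±1.96 SD of the mean difference.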
# [3] = Long-term stability; type: in vitro ADME, human; details: DBS, Long-term (−80 degrees) for 30 d, n = 6
# [4] = Autosampler; type: in vitro ADME, human; details: plasma, n = 6
# [5] = tested on: CYP3A4; details: preclinical data; cited from earlier work
# [6] = Freeze–thaw stability; type: in vitro ADME, human; details: DBS, 3 F/T cycles, n = 6
# How it was run: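 QC samples were kept 8 hours at RT, then put through 3 freeze–thaw cycles: thaw 2 hours at RT, refreeze at −80°C for at least 12 hours. Plasma (20 µL) with I.S. was protein-precipitated with water/ACN and centrifuged 15,000g for 10 min. A DBS spot was extracted in ACN with I.S. and centrifuged 15,000g for 5 min. Six replicates were run on UHPLC-MS/MS, with relative error versus nominal.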
# [7] = Autosampler; type: in vitro ADME, human; details: DBS, n = 6
# How it was run: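 DBS QC samples were made by filling hemaPEN capillaries from a blood drop onto precut disks and drying 1 hour at RT. Each spot (2.74 μL) was extracted in 350 µL ACN plus I.S. (30 ng/mL), vortexed, centrifuged at 15,000g, then shaken 1 hour at RT. Processed extracts were held in the autosampler at 4°C for 24 hours. Six replicates were read by UHPLC-MS/MS in positive MRM mode, with relative error taken against nominal.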
# [8] = tested on: EGFR/T790M; details: cited from earlier work
# [9] = Long-term stability; type: in vitro ADME, human; details: plasma, Long-term (−80 degrees) for 30 d, n = 6
# How it was run: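 QC samples were stored at −80°C for 30 days before analysis. Plasma (20 µL) with I.S. (30 ng/mL) was precipitated with 150 µL water and 650 µL ACN, vortexed 5 min and centrifuged at 15,000g for 10 min. A hemaPEN DBS spot was extracted in 350 µL ACN with I.S. and centrifuged at 15,000g for 5 min. There were six replicates, 1 µL was injected for UHPLC-MS/MS MRM, and relative error was calculated versus nominal.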
# [10] = ref Rood et al, 30; cited from earlier work
structure (smiles),measurement,setting,value
C=CC(=O)Nc1cc(Nc2nccc(-c3cn(C)c4ccccc34)n2)c(OC)cc1N(C)CCN(C)C [Osimertinib],"Mean (measured concentration, stability)",[1]; nominal 1 ng/mL (LLOQ),1.14
same,RE (stability),[1]; nominal 1 ng/mL (LLOQ),10.47%
same,"Mean (measured concentration, stability)",[1]; nominal 3 ng/mL (LQC),3.02
same,RE (stability),[1]; nominal 3 ng/mL (LQC),0.07%
same,"Mean (measured concentration, stability)",[1]; nominal 30 ng/mL (MQC),28.84
same,RE (stability),[1]; nominal 30 ng/mL (MQC),−3.85%
same,"Mean (measured concentration, stability)",[1]; nominal 270 ng/mL (HQC),269.25
same,RE (stability),[1]; nominal 270 ng/mL (HQC),−0.27%
same,Mean concentration difference between plasma and hemaPEN DBS (Bland–Altman),[2],0.4%
same,"Mean (measured concentration, stability)",[3]; nominal 1 ng/mL (LLOQ),1.1
same,RE (stability),[3]; nominal 1 ng/mL (LLOQ),10.68%
same,"Mean (measured concentration, stability)",[3]; nominal 3 ng/mL (LQC),2.91
same,RE (stability),[3]; nominal 3 ng/mL (LQC),0.14%
same,"Mean (measured concentration, stability)",[3]; nominal 30 ng/mL (MQC),30.08
same,RE (stability),[3]; nominal 30 ng/mL (MQC),−2.18%
same,"Mean (measured concentration, stability)",[3]; nominal 270 ng/mL (HQC),269.97
same,RE (stability),[3]; nominal 270 ng/mL (HQC),0.71%
same,"Mean (measured concentration, stability)",[4]; nominal 1 ng/mL (LLOQ),1.04
same,RE (stability),[4]; nominal 1 ng/mL (LLOQ),7.21%
same,"Mean (measured concentration, stability)",[4]; nominal 3 ng/mL (LQC),2.96
same,RE (stability),[4]; nominal 3 ng/mL (LQC),−1.01%
same,"Mean (measured concentration, stability)",[4]; nominal 30 ng/mL (MQC),29.32
same,RE (stability),[4]; nominal 30 ng/mL (MQC),−2.3%
same,"Mean (measured concentration, stability)",[4]; nominal 270 ng/mL (HQC),279.56
same,RE (stability),[4]; nominal 270 ng/mL (HQC),0.58%
same,Metabolizing enzyme,[5],principally metabolized by cytochrome P450 (CYP3A4)
same,"Mean (measured concentration, stability)",[6]; nominal 1 ng/mL (LLOQ),1.06
same,RE (stability),[6]; nominal 1 ng/mL (LLOQ),8.95%
same,"Mean (measured concentration, stability)",[6]; nominal 3 ng/mL (LQC),3.01
same,RE (stability),[6]; nominal 3 ng/mL (LQC),−0.43%
same,"Mean (measured concentration, stability)",[6]; nominal 30 ng/mL (MQC),29.34
same,RE (stability),[6]; nominal 30 ng/mL (MQC),−2.24%
same,"Mean (measured concentration, stability)",[6]; nominal 270 ng/mL (HQC),271.92
same,RE (stability),[6]; nominal 270 ng/mL (HQC),0.24%
same,"Mean (measured concentration, stability)",[7]; nominal 1 ng/mL (LLOQ),1.07
same,RE (stability),[7]; nominal 1 ng/mL (LLOQ),7.15%
same,"Mean (measured concentration, stability)",[7]; nominal 3 ng/mL (LQC),2.96
same,RE (stability),[7]; nominal 3 ng/mL (LQC),−1.11%
same,"Mean (measured concentration, stability)",[7]; nominal 30 ng/mL (MQC),29.31
same,RE (stability),[7]; nominal 30 ng/mL (MQC),−2.7%
same,"Mean (measured concentration, stability)",[7]; nominal 270 ng/mL (HQC),271.88
same,RE (stability),[7]; nominal 270 ng/mL (HQC),0.69%
same,Greater potency toward mutated EGFR/T790M than wild-type EGFR,[8],200 ×
same,"Mean (measured concentration, stability)",[9]; nominal 1 ng/mL (LLOQ),1.15
same,RE (stability),[9]; nominal 1 ng/mL (LLOQ),15.47%
same,"Mean (measured concentration, stability)",[9]; nominal 3 ng/mL (LQC),2.91
same,RE (stability),[9]; nominal 3 ng/mL (LQC),−2.7%
same,"Mean (measured concentration, stability)",[9]; nominal 30 ng/mL (MQC),29.39
same,RE (stability),[9]; nominal 30 ng/mL (MQC),−2.02%
same,"Mean (measured concentration, stability)",[9]; nominal 270 ng/mL (HQC),270.31
same,RE (stability),[9]; nominal 270 ng/mL (HQC),0.11%
same,Degradation at RT,[10],rapid degradation
